# Results reported in ChEMBL document CHEMBL4689842, “EUbOPEN Chemogenomics Library wave 1” (2021).
# Tested on: Fibroblast
# Experiment: Multiplex assay against human fibroblast
# Format: toxicity, cell-based
# Summary of the method: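 Four dyes were applied at seeding to live cells: Hoechst33342, BioTracker Green Microtubule Cytoskeleton Dye, MitoTracker Red and Annexin V Alexa Fluor 680. Imaging after compound addition used a CQ1 microscope at 37°C and 5% CO2. CellPathfinder machine-learning gating then sorted cells into Hoechst high-intensity objects or normal cells, normal cells into healthy, pyknosed or fragmented nuclei, and pyknosed cells into mitotic or apoptotic, with tubulin, mitochondrial-mass and membrane-permeability phenotypes given as per cents of healthy-nucleus cells.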
# [1] = 12 h, 1 µM, compound concentration 1 uM, replicate 1
# [2] = 12 h, 1 µM, compound concentration 1 uM, replicate 2
# [3] = 12 h, 10 µM, compound concentration 10 uM, replicate 1
# [4] = 12 h, 10 µM, compound concentration 10 uM, replicate 2
# [5] = 24 h, 1 µM, compound concentration 1 uM, replicate 1
# [6] = 24 h, 1 µM, compound concentration 1 uM, replicate 2
# [7] = 24 h, 10 µM, compound concentration 10 uM, replicate 1
# [8] = 24 h, 10 µM, compound concentration 10 uM, replicate 2
# [9] = 48 h, 1 µM, compound concentration 1 uM, replicate 1
# [10] = 48 h, 1 µM, compound concentration 1 uM, replicate 2
# [11] = 48 h, 10 µM, compound concentration 10 uM, replicate 1
# [12] = 48 h, 10 µM, compound concentration 10 uM, replicate 2
smiles,measurement,setting,value
CN1CCN(CCOc2cc(OC3CCOCC3)c3c(Nc4c(Cl)ccc5c4OCO5)ncnc3c2)CC1 [SARACATINIB],Population Apoptotic (%),[1],59%
same,Population Fragmented Nuclei (%),[1],22%
same,Population Healthy Nuclei (%),[1],49%
same,Population Hoechst High Intensity Objects (%),[1],10%
same,Population Membrane Permeable-Phenotype (%),[1],24%
same,Population Mitochondria Different-Phenotype (%),[1],9%
same,Population Mitotic Cells (%),[1],40%
same,Population Normal (%),[1],89%
same,Population Pyknosed Nuclei (%),[1],27%
same,Population Tubulin-Different-Phenotype (%),[1],43%
same,Population Apoptotic (%),[2],70%
same,Population Fragmented Nuclei (%),[2],9%
same,Population Healthy Nuclei (%),[2],72%
same,Population Membrane Permeable-Phenotype (%),[2],0%
same,Population Mitochondria Different-Phenotype (%),[2],23%
same,Population Mitotic Cells (%),[2],30%
same,Population Normal (%),[2],90%
same,Population Pyknosed Nuclei (%),[2],18%
same,Population Tubulin-Different-Phenotype (%),[2],10%
same,Population Apoptotic (%),[3],60%
same,Population Fragmented Nuclei (%),[3],20%
same,Population Healthy Nuclei (%),[3],57%
same,Population Hoechst High Intensity Objects (%),[3],13%
same,Population Membrane Permeable-Phenotype (%),[3],16%
same,Population Mitochondria Different-Phenotype (%),[3],21%
same,Population Mitotic Cells (%),[3],39%
same,Population Normal (%),[3],86%
same,Population Pyknosed Nuclei (%),[3],21%
same,Population Tubulin-Different-Phenotype (%),[3],91%
same,Population Apoptotic (%),[4],75%
same,Population Fragmented Nuclei (%),[4],9%
same,Population Healthy Nuclei (%),[4],71%
same,Population Hoechst High Intensity Objects (%),[4],7%
same,Population Membrane Permeable-Phenotype (%),[4],21%
same,Population Mitochondria Different-Phenotype (%),[4],100%
same,Population Mitotic Cells (%),[4],25%
same,Population Normal (%),[4],92%
same,Population Pyknosed Nuclei (%),[4],18%
same,Population Tubulin-Different-Phenotype (%),[4],100%
same,Population Apoptotic (%),[5],47%
same,Population Fragmented Nuclei (%),[5],22%
same,Population Healthy Nuclei (%),[5],61%
same,Population Hoechst High Intensity Objects (%),[5],12%
same,Population Membrane Permeable-Phenotype (%),[5],17%
same,Population Mitochondria Different-Phenotype (%),[5],6%
same,Population Mitotic Cells (%),[5],52%
same,Population Normal (%),[5],87%
same,Population Pyknosed Nuclei (%),[5],16%
same,Population Tubulin-Different-Phenotype (%),[5],35%
same,Population Apoptotic (%),[6],50%
same,Population Fragmented Nuclei (%),[6],14%
same,Population Healthy Nuclei (%),[6],67%
same,Population Hoechst High Intensity Objects (%),[6],8%
same,Population Membrane Permeable-Phenotype (%),[6],6%
same,Population Mitochondria Different-Phenotype (%),[6],13%
same,Population Mitotic Cells (%),[6],50%
same,Population Normal (%),[6],91%
same,Population Pyknosed Nuclei (%),[6],18%
same,Population Tubulin-Different-Phenotype (%),[6],4%
same,Population Apoptotic (%),[7],50%
same,Population Fragmented Nuclei (%),[7],32%
same,Population Healthy Nuclei (%),[7],57%
same,Population Hoechst High Intensity Objects (%),[7],26%
same,Population Membrane Permeable-Phenotype (%),[7],11%
same,Population Mitochondria Different-Phenotype (%),[7],22%
same,Population Mitotic Cells (%),[7],50%
same,Population Normal (%),[7],73%
same,Population Pyknosed Nuclei (%),[7],10%
same,Population Tubulin-Different-Phenotype (%),[7],89%
same,Population Apoptotic (%),[8],85%
same,Population Fragmented Nuclei (%),[8],11%
same,Population Healthy Nuclei (%),[8],54%
same,Population Hoechst High Intensity Objects (%),[8],8%
same,Population Membrane Permeable-Phenotype (%),[8],21%
same,Population Mitochondria Different-Phenotype (%),[8],96%
same,Population Mitotic Cells (%),[8],14%
same,Population Normal (%),[8],91%
same,Population Pyknosed Nuclei (%),[8],34%
same,Population Tubulin-Different-Phenotype (%),[8],93%
same,Population Apoptotic (%),[9],55%
same,Population Fragmented Nuclei (%),[9],40%
same,Population Healthy Nuclei (%),[9],52%
same,Population Hoechst High Intensity Objects (%),[9],10%
same,Population Membrane Permeable-Phenotype (%),[9],11%
same,Population Mitochondria Different-Phenotype (%),[9],2%
same,Population Mitotic Cells (%),[9],44%
same,Population Normal (%),[9],89%
same,Population Pyknosed Nuclei (%),[9],6%
same,Population Tubulin-Different-Phenotype (%),[9],31%
same,Population Apoptotic (%),[10],66%
same,Population Fragmented Nuclei (%),[10],31%
same,Population Healthy Nuclei (%),[10],66%
same,Population Hoechst High Intensity Objects (%),[10],41%
same,Population Membrane Permeable-Phenotype (%),[10],15%
same,Population Mitochondria Different-Phenotype (%),[10],1%
same,Population Mitotic Cells (%),[10],33%
same,Population Normal (%),[10],58%
same,Population Pyknosed Nuclei (%),[10],2%
same,Population Tubulin-Different-Phenotype (%),[10],51%
same,Population Apoptotic (%),[11],71%
same,Population Fragmented Nuclei (%),[11],31%
same,Population Healthy Nuclei (%),[11],62%
same,Population Hoechst High Intensity Objects (%),[11],35%
same,Population Membrane Permeable-Phenotype (%),[11],8%
same,Population Mitochondria Different-Phenotype (%),[11],13%
same,Population Mitotic Cells (%),[11],28%
same,Population Normal (%),[11],64%
same,Population Pyknosed Nuclei (%),[11],6%
same,Population Tubulin-Different-Phenotype (%),[11],89%
same,Population Apoptotic (%),[12],0%
same,Population Fragmented Nuclei (%),[12],44%
same,Population Healthy Nuclei (%),[12],55%
same,Population Hoechst High Intensity Objects (%),[12],27%
same,Population Membrane Permeable-Phenotype (%),[12],12%
same,Population Mitochondria Different-Phenotype (%),[12],23%
same,Population Mitotic Cells (%),[12],0%
same,Population Normal (%),[12],72%
same,Population Pyknosed Nuclei (%),[12],0%
same,Population Tubulin-Different-Phenotype (%),[12],93%
Cc1nc(-c2ccc(-c3ccc(C(=O)N4CCc5cc6c(cc54)C4(CCN(C)CC4)CO6)cc3)c(C)c2)no1 [SB-224289],Population Apoptotic (%),[1],66%
same,Population Fragmented Nuclei (%),[1],35%
same,Population Healthy Nuclei (%),[1],33%
same,Population Hoechst High Intensity Objects (%),[1],7%
same,Population Membrane Permeable-Phenotype (%),[1],18%
same,Population Mitochondria Different-Phenotype (%),[1],25%
same,Population Mitotic Cells (%),[1],33%
same,Population Normal (%),[1],92%
same,Population Pyknosed Nuclei (%),[1],31%
same,Population Tubulin-Different-Phenotype (%),[1],75%
same,Total Cell Count,[1],188
same,Population Apoptotic (%),[2],28%
same,Population Fragmented Nuclei (%),[2],4%
same,Population Healthy Nuclei (%),[2],81%
same,Population Hoechst High Intensity Objects (%),[2],12%
same,Population Membrane Permeable-Phenotype (%),[2],10%
same,Population Mitochondria Different-Phenotype (%),[2],42%
same,Population Mitotic Cells (%),[2],71%
same,Population Normal (%),[2],87%
same,Population Pyknosed Nuclei (%),[2],14%
same,Population Tubulin-Different-Phenotype (%),[2],37%
same,Total Cell Count,[2],65
same,Population Apoptotic (%),[3],71%
same,Population Fragmented Nuclei (%),[3],34%
same,Population Healthy Nuclei (%),[3],40%
same,Population Hoechst High Intensity Objects (%),[3],15%
same,Population Membrane Permeable-Phenotype (%),[3],5%
same,Population Mitochondria Different-Phenotype (%),[3],62%
same,Population Mitotic Cells (%),[3],28%
same,Population Normal (%),[3],84%
same,Population Pyknosed Nuclei (%),[3],24%
same,Population Tubulin-Different-Phenotype (%),[3],89%
same,Total Cell Count,[3],213
same,Population Apoptotic (%),[4],63%
same,Population Fragmented Nuclei (%),[4],7%
same,Population Healthy Nuclei (%),[4],77%
same,Population Hoechst High Intensity Objects (%),[4],11%
same,Population Membrane Permeable-Phenotype (%),[4],54%
same,Population Mitochondria Different-Phenotype (%),[4],100%
same,Population Mitotic Cells (%),[4],36%
same,Population Normal (%),[4],88%
same,Population Pyknosed Nuclei (%),[4],15%
same,Population Tubulin-Different-Phenotype (%),[4],100%
same,Total Cell Count,[4],56
same,Population Apoptotic (%),[5],65%
same,Population Fragmented Nuclei (%),[5],32%
same,Population Healthy Nuclei (%),[5],41%
same,Population Hoechst High Intensity Objects (%),[5],14%
same,Population Membrane Permeable-Phenotype (%),[5],20%
same,Population Mitochondria Different-Phenotype (%),[5],27%
same,Population Mitotic Cells (%),[5],34%
same,Population Normal (%),[5],85%
same,Population Pyknosed Nuclei (%),[5],25%
same,Population Tubulin-Different-Phenotype (%),[5],79%
same,Total Cell Count,[5],202
same,Population Apoptotic (%),[6],0%
same,Population Fragmented Nuclei (%),[6],15%
same,Population Healthy Nuclei (%),[6],77%
same,Population Hoechst High Intensity Objects (%),[6],9%
same,Population Membrane Permeable-Phenotype (%),[6],6%
same,Population Mitochondria Different-Phenotype (%),[6],38%
same,Population Mitotic Cells (%),[6],100%
same,Population Normal (%),[6],90%
same,Population Pyknosed Nuclei (%),[6],7%
same,Population Tubulin-Different-Phenotype (%),[6],22%
same,Total Cell Count,[6],73
same,Population Apoptotic (%),[7],78%
same,Population Fragmented Nuclei (%),[7],35%
same,Population Healthy Nuclei (%),[7],25%
same,Population Hoechst High Intensity Objects (%),[7],17%
same,Population Membrane Permeable-Phenotype (%),[7],2%
same,Population Mitochondria Different-Phenotype (%),[7],61%
same,Population Mitotic Cells (%),[7],21%
same,Population Normal (%),[7],82%
same,Population Pyknosed Nuclei (%),[7],38%
same,Population Tubulin-Different-Phenotype (%),[7],66%
same,Total Cell Count,[7],186
same,Population Apoptotic (%),[8],76%
same,Population Fragmented Nuclei (%),[8],16%
same,Population Healthy Nuclei (%),[8],56%
same,Population Hoechst High Intensity Objects (%),[8],11%
same,Population Membrane Permeable-Phenotype (%),[8],86%
same,Population Mitochondria Different-Phenotype (%),[8],100%
same,Population Mitotic Cells (%),[8],23%
same,Population Normal (%),[8],88%
same,Population Pyknosed Nuclei (%),[8],26%
same,Population Tubulin-Different-Phenotype (%),[8],100%
same,Total Cell Count,[8],63
same,Population Apoptotic (%),[9],68%
same,Population Fragmented Nuclei (%),[9],44%
same,Population Healthy Nuclei (%),[9],46%
same,Population Hoechst High Intensity Objects (%),[9],21%
same,Population Membrane Permeable-Phenotype (%),[9],8%
same,Population Mitochondria Different-Phenotype (%),[9],6%
same,Population Mitotic Cells (%),[9],31%
same,Population Normal (%),[9],78%
same,Population Pyknosed Nuclei (%),[9],8%
same,Population Tubulin-Different-Phenotype (%),[9],50%
same,Total Cell Count,[9],277
same,Population Apoptotic (%),[10],0%
same,Population Fragmented Nuclei (%),[10],48%
same,Population Healthy Nuclei (%),[10],50%
same,Population Hoechst High Intensity Objects (%),[10],27%
same,Population Membrane Permeable-Phenotype (%),[10],12%
same,Population Mitochondria Different-Phenotype (%),[10],3%
same,Population Mitotic Cells (%),[10],100%
same,Population Normal (%),[10],72%
same,Population Pyknosed Nuclei (%),[10],0%
same,Population Tubulin-Different-Phenotype (%),[10],56%
same,Total Cell Count,[10],169
same,Population Apoptotic (%),[11],90%
same,Population Fragmented Nuclei (%),[11],46%
same,Population Healthy Nuclei (%),[11],21%
same,Population Hoechst High Intensity Objects (%),[11],33%
same,Population Membrane Permeable-Phenotype (%),[11],30%
same,Population Mitochondria Different-Phenotype (%),[11],50%
same,Population Mitotic Cells (%),[11],10%
same,Population Normal (%),[11],66%
same,Population Pyknosed Nuclei (%),[11],31%
same,Population Tubulin-Different-Phenotype (%),[11],85%
same,Total Cell Count,[11],142
same,Population Apoptotic (%),[12],100%
same,Population Fragmented Nuclei (%),[12],47%
same,Population Healthy Nuclei (%),[12],15%
same,Population Hoechst High Intensity Objects (%),[12],29%
same,Population Membrane Permeable-Phenotype (%),[12],14%
same,Population Mitochondria Different-Phenotype (%),[12],85%
same,Population Mitotic Cells (%),[12],0%
same,Population Normal (%),[12],70%
same,Population Pyknosed Nuclei (%),[12],36%
same,Population Tubulin-Different-Phenotype (%),[12],71%
same,Total Cell Count,[12],127
